Screens: PubChem, several laboratories
EBNA-1 inhibitor: EBNA-1 DNA-binding inhibitors, primary screen, biochemical, fluorescence polarization; actives 0.34% (n = 300,000); inhibition, % at 14.8 µM; AID 1950, 2009; in the data active means inhibition above about 28%
M18AAP inhibitor: PfM18AAP inhibitors, malaria aminopeptidase, primary screen, biochemical, QFRET, recombinant enzyme; actives 1.2% (n = 290,000); H-Glu-NHMec fluorogenic cleavage; inhibition, % at 7.35 µM;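 active means inhibition above the campaign mean inhibition over all tested compounds plus 3 SD, cut at about 28% in these data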;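 further: 0% = plate median of test compound wells and 100% = 2 mM ZnCl2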
ALR inh: inhibitors of human ALR sulfhydryl oxidase, primary screen, biochemical, H2O2 detection, HRP-luminol luminescence, single point; purified ALR, DTT oxidation; inhibition, % (no concentration beside the values); actives 3.8% (n = 290,000);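 active means mean replicate inhibition above about 79%, with every replicate also reaching it, limit read from the data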
Target sequence (P55789 whole entry, looked up): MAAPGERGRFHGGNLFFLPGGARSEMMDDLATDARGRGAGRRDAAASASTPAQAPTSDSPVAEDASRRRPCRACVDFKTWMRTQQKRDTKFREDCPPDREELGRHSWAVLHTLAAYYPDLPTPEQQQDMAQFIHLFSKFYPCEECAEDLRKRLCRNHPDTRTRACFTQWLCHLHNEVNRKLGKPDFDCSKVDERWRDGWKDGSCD
HCV core dimer: inhibitors of HCV core protein dimerization, primary screen, biochemical, TR-FRET, high-throughput. TR-FRET GST/Flag-core106 dimerization, 1536-well. inhibition, % at 5 µM. actives 0.33% (n = 300,000). AID 1899, 2009;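 active means inhibition above the mean of all tested compounds plus 3 SD, set per screening campaign, cut at about 45% in these data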
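Material: Tagged HCV core106 pair (GST and Flag) | Amount: GST-core106 13.5 nM, Flag-core106 17 nM | Medium: KF-containing HEPES buffer, pH 7.45, DTT, CHAPS, BSA | Reagent: Eu donor and XL665 acceptor anti-tag antibodies | Schedule: 4 h at 22.5 °C | Technique: Time-resolved FRET, ex 340 nm, em 617 and 671 nm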
ZTA counter: counter-screen for EBNA-1 inhibitors: inhibitors of Epstein-Barr virus ZTA. P03206. ZTA-DNA binding, fluorescence polarization. inhibition, % at 11 µM. AID 2234. actives 0.15% (n = 320,000); in the data active means inhibition above about 33%
Target sequence (P03206 whole entry, looked up): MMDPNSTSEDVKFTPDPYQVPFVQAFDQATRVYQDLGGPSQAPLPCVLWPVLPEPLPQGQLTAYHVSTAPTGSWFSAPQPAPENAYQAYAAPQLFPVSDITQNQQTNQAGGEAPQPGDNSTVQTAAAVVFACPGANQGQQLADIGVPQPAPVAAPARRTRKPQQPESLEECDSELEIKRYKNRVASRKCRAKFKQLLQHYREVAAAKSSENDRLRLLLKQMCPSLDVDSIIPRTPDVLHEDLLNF
HCV NS3 hel inh: inhibitors of HCV NS3 helicase, primary screen, biochemical, Cy5 molecular beacon fluorescence; Hepatitis C virus NS3 helicase; NS3 helicase DNA unwinding; inhibition, % at 10.9 µM; actives 0.56% (n = 290,000);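 active means inhibition above the mean of all tested compounds plus 3 SD, set per campaign, cut at about 35% in these data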;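 further: 0% = DMSO wells and 100% = thioflavine S control wells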
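System: Hepatitis C virus NS3 helicase domain fragment enzyme | Reagent: Annealed dual-labelled DNA beacon duplex, ATP-started | Compound dosing: 10.9 µM single point, 0.8% DMSO | Incubation: 1 h reaction at 25 °C, ATP-initiated | Technique: Cy5 fluorescence | Evaluation: Percent inhibition from t60/t0 fluorescence ratio | Benchmarks: Low DMSO, high thioflavine S at 110 µM | Replication: Singlicate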
* = called active by the depositor; . = not tested or not shown. Sampled rows, rich in hits. Any-hit rate of the full collection: about 5.2%.

SMILES | EBNA-1 inhibitor | M18AAP inhibitor | ALR inh | HCV core dimer | ZTA counter | HCV NS3 hel inh
Cc1ccc(C(=O)CC(SCC(=O)O)c2ccc([N+](=O)[O-])cc2)cc1 (stereo not drawn) | 8 | 20 | 99* | 3 | -7 | -9
c1csc(CNc2nc(-c3cccs3)nc3ccccc23)c1 | 3 | -20 | 96* | 7 | -12 | -7
Cc1cc(NC(=O)c2ccc(N3CCCC3)c([N+](=O)[O-])c2)no1 | -8 | 4 | -2 | 49* | -8 | 12
Cc1cc(O)c(CN2CCN(S(=O)(=O)c3cccs3)CC2)cc1C(C)C | . | . | -1 | . | -13 | .
CC(=O)Nc1ccc(NC(=O)c2ccc(-c3ccc([N+](=O)[O-])cc3)o2)cc1 | -4 | 12 | -31 | 21 | -16 | 32
COc1ccc(N2CCN(C3CCCN(S(=O)(=O)c4ccc(C)cc4C)C3)CC2)cc1 (stereo not drawn) | 3 | -4 | 40 | -9 | -15 | 8
NNc1nc2c(Cl)c(Cl)ccc2s1 | -8 | 30* | . | 1 | 0 | 0
O=c1[nH]c(/C=C\c2ccccc2F)nc(O)c1[N+](=O)[O-] | 7 | -3 | 97* | 17 | 20 | 11
CCN(C(=O)COC(=O)c1oc2ccccc2c1C)c1c(N)n(Cc2ccccc2)c(=O)[nH]c1=O | . | . | . | . | -23 | .
COc1cccc(CNC(=O)CN2c3cccc4cccc(c34)S2(=O)=O)c1 | -6 | . | -35 | 29 | -17 | .
Cc1ccc(-n2c(COc3ccccc3)n[nH]c2=S)cc1 | -3 | 13 | 12 | 1 | 3 | -13
NC(=O)[C@H]1CC2(CC(c3cccc(NC(=O)CC(c4ccccc4)c4ccccc4)c3)=NO2)CN1C(=O)c1ccccc1C(=O)c1ccccc1 (stereo partly drawn) | -13 | . | 2 | 46* | 1 | .
CCC(=O)N1CCc2cc(S(=O)(=O)NC(C(=O)N3CCN(c4ccc(F)cc4)CC3)C(C)C)ccc21 (stereo not drawn) | -6 | 0 | -1 | 1 | -1 | -9
COc1cc2c(cc1OC)CN(C(=O)CSc1nc3[nH]ncc3c(=O)n1-c1ccccc1)CC2 | 12 | 31* | -2 | 0 | 0 | 0
COc1cc(NC(=O)C2CCCN(S(=O)(=O)c3cnc[nH]3)C2)cc(OC)c1 (stereo not drawn) | 2 | -1 | 98* | -1 | -12 | 4
CC(=O)C1=C(O)C(=O)N(c2cccnc2)C1c1cccc([N+](=O)[O-])c1 (stereo not drawn) | -13 | -14 | -6 | 0 | -17 | 6
Cn1cnc([N+](=O)[O-])c1Sc1ccc(Br)cc1 | 4 | -3 | 98* | -5 | 1 | -5
C=CCn1c(N)c(C(=O)OCC)sc1=S | 0 | 2 | 99* | 1 | -6 | -5
CCN(CC)CCOC(=O)c1ccc(N/C=C(/C#N)c2nc(-c3ccc4c(c3)OCO4)cs2)cc1 | -15 | 4 | -10 | 3 | 16 | -38
O=C(Cn1c(-c2ccccc2Cl)nc2ccccc21)Nc1cccc(Cl)c1 | 5 | -9 | . | 3 | 3 | 7
CCOC(=O)C1CCCN(c2c(NCCCN(CC)c3cccc(C)c3)c(=O)c2=O)C1 (stereo not drawn) | 6 | 7 | 98* | 3 | 9 | -3
O=C(CCCCC(=O)Nc1ccc(F)cc1)Nc1ccc(F)cc1 | 0 | -5 | 8 | -15 | -23 | -6
CCn1c(SCC(=O)Nc2ccc(OC)c(OC)c2)nc2c(c1=O)SCC2 | -4 | -2 | 99* | -1 | -8 | 2
CCOC(=O)N1CCN(C(=O)CSCc2ccccc2Cl)CC1 | 1 | -2 | 99* | -10 | -14 | 7
CCOC(=O)c1[nH]c(C)c(C(=O)N2CCOCC2)c1C | 9 | -4 | -6 | 4 | 10 | 3
CC(C(=O)NCC(=O)Nc1ccc(F)c(F)c1F)N1CCN(c2ccc(O)cc2)CC1 (stereo not drawn) | . | . | 99* | . | 14 | .
CCOC(=O)c1c(N2C(=O)Nc3ccccc3N2O)sc2c1CCCC2 | 8 | 3 | 93* | 7 | 23 | 28
CC1CCCC(C)N1CC(O)COCc1ccccc1 (stereo not drawn) | 12 | -11 | 0 | 3 | 3 | 0
